Results as given in PubChem BioAssay.
Inconclusive results are not listed.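 How the source made its calls, unless noted: active means inhibition over a set limit, the all-compound mean plus 3 SD, in both replicate runs; inconclusive means over that limit in just one replicate run; inactive means at or under that limit in both runs.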

Assays:
[1] = OD615 S. cerevisiae growth inhibition, permissive medium, pilot counter-assay, permissive growth control for S. cerevisiae lifespan shortening project (AID 705;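 active means growth inhibition above 25% in both replicates, a cutoff set 3 SD above the mean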); conditions: OD615, 24 h, at 10 µM, hits give high values
How it was run: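 System: engineered DeaD yeast; Medium: permissive raffinose/galactose medium; Compound dosing: 10 µM single dose, 0.25% DMSO; Incubation: 4 h cell pre-growth, 24 h exposure at 30 °C; Technique: OD at 615 nm; Evaluation: growth inhibition from lowered OD615 after 24 h.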

[2] = Restrictive medium S. cerevisiae growth inhibition, OD615, pilot screen of yeast lifespan reduction project, restrictive growth control (AID 706;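 active means growth inhibition above a set limit, 3 SD over mean compound inhibition, in both replicates, cut at about 43% in these data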;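 further: modified DeaD lifespan yeast strain shifted to restrictive glucose medium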); conditions: OD615, 48 h, at 10 µM, hits give high values
How it was run: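 Material: modified S. cerevisiae; buffer or medium: CSMM-D glucose medium; doses: one concentration, 10 µM final, 0.25% DMSO; incubation: 48 h compound exposure at 30 °C; detection: optical density at 615 nm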

[3] = viability gain of MRP-1-high H69AR cells under doxorubicin, pilot screen, MRP-1 activator project, CellTiter-Glo, duplicate (AID 807;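 active means viability increase at or above a cutoff of the median across tested compounds plus 3 SD, cut at about 8.5% in these data, passing the limit was not always enough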;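 further: compound pretreatment 18-22 h then 72 h combined with doxorubicin; 0% = doxorubicin alone and 100% = vehicle without doxorubicin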); conditions: H69AR viability with doxorubicin, CellTiter-Glo luminescence; at 10 µM; hits give high values
[4] = inhibitors of the yeast RAM network, pilot screen, dse1pr::URA3 reporter, 5-FOA selection (AID 869);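 further: 0% = DMSO wells with no growth and 100% = 10 µM 1-NA-PP1 with full growth; RAM network block rescues cells from 5-FOA so hits raise OD615 growth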; conditions: S. cerevisiae dse1pr::URA3 5-FOA growth, OD615, 2 d; at 10 µM; hits give high values; strain carries analog-sensitive mutant Cbk1 kinase
[5] = RAM signaling pathway blockade in yeast – S. cerevisiae, Pdr1DBD-CYC8 efflux-inhibited sensitized strain, primary screen (AID 1298;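 active means RAM network inhibition above 8.4% in each of two replicates, 3 SD over the compound average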;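 further: 0% = DMSO untreated cells without growth and 100% = 10 µM 1-NA-PP1 full growth; higher means more yeast growth rescued from 5-FOA killing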); conditions: S. cerevisiae cbk1-as DSE1-URA3 strain, 5-FOA growth OD615, 2 d; at 50 µM; hits give high values
[6] = growth suppression of PTEN-deleted HCT116, pilot screen, cell-based, HCT116 clonal line, CellTiter-Glo (AID 824;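 active means viability at or below 27.92% in each of two runs, the all-compound median minus 4 SD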;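 further: 0% = 20 µM Hyamine control and 100% = vehicle cell control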); conditions: 60 h, at 10 µM, hits give low values
[7] = growth suppression of beta-catenin knockout HCT116, pilot screen, human colon tumor cells (AID 823;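 active means cell viability at or below a set limit in both duplicate runs, the limit being the all-compound median minus 4 SD, cut at about 23% in these data, passing the limit was not always enough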;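 further: 0% = wells killed by 20 µM Hyamine and 100% = untreated DMSO cell wells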); conditions: CellTiter-Glo, 60 h, at 10 µM, hits give low values

COc1ccc(S(=O)(=O)Cc2ccc(C(=O)N3CCN(c4ccc(Cl)cc4)CC3)o2)cc1
inactive: growth inhibition [1] 2.93% | growth inhibition [2] -3.86% | viability increase [3] -4.86% | inhibition [4] 0.375% | RAM network inhibition [5] 6.31%

Cc1ccccc1CN1C(=O)C(O)(CC(=O)c2ccncc2)c2ccccc21 (stereo not given)
inactive: growth inhibition [1] -11.4% | growth inhibition [2] -5.55% | viability increase [3] -5.61% | inhibition [4] 1.28% | RAM network inhibition [5] 5.38%

CC1=C(C(=O)OCc2ccc3c(c2)OCO3)C(c2ccccc2)NC(=O)N1 (stereo not given)
inactive: growth inhibition [1] -12% | growth inhibition [2] -9.41% | viability increase [3] -4.88% | inhibition [4] 1.81% | RAM network inhibition [5] 2.03%

Cn1c(C(=O)NC2CCCCCC2)cc2c(=O)n(C)c3ccccc3c21
inactive: growth inhibition [1] 1.31% | growth inhibition [2] -8.3% | viability increase [3] -6.4% | inhibition [4] 1.1% | RAM network inhibition [5] 2.31%

O=C(CSc1oc(-c2ccc(F)cc2)nc1S(=O)(=O)c1ccc(F)cc1)NCC1CCCO1 (stereo not given)
inactive: growth inhibition [1] -8.11% | growth inhibition [2] -3.3% | viability increase [3] -7.22% | inhibition [4] 1.05% | RAM network inhibition [5] 6.87%

CCOc1ccc(-c2cc(CCCC(=O)Nc3cccc(OC)c3)no2)cc1
inactive: growth inhibition [1] -6.04% | growth inhibition [2] 3.52% | viability increase [3] -5.12% | inhibition [4] 3.28% | RAM network inhibition [5] 0.05%

Cn1c(=O)oc2cc(S(=O)(=O)N3CCCC(C(=O)NCc4ccc5c(c4)OCO5)C3)ccc21 (stereo not given)
inactive: growth inhibition [1] -7.5% | growth inhibition [2] 6.97% | viability increase [3] -7.5% | viability [6] 36.4% | inhibition [4] 3.25% | RAM network inhibition [5] 8.39%

CCN1CCN(c2cc(C)c3cc(NC(=O)c4ccc(Br)o4)ccc3n2)CC1
inactive: growth inhibition [1] -8.91% | growth inhibition [2] -15.6% | viability increase [3] -8.37% | inhibition [4] 1.75% | RAM network inhibition [5] 0.84%

CC(NC(=O)CN1CCN(Cc2ccc(Cl)cc2)C1=O)c1ccc2c(c1)OCCO2 (stereo not given)
inactive: growth inhibition [1] 2.64% | growth inhibition [2] -21.2% | viability [7] 84.1% | viability [6] 86.3% | inhibition [4] -0.3% | RAM network inhibition [5] 0.27%

Cc1cc(N2CCN(S(=O)(=O)c3ccc(Cl)cc3)CC2)c2ccccc2n1
inactive: growth inhibition [1] -3.2% | growth inhibition [2] -2.46% | viability increase [3] -2.62% | inhibition [4] -0.15% | RAM network inhibition [5] 2.74%

Cc1nc(N2CCN(Cc3ccc4c(c3)OCO4)CC2)c2oc3ccccc3c2n1
inactive: growth inhibition [1] -0.195% | growth inhibition [2] -1.24% | viability increase [3] -4.93% | inhibition [4] 2% | RAM network inhibition [5] 4.68%

CCn1c(=O)c(=O)[nH]c2cc(C(=O)NC3CCCc4ccccc43)ccc21 (stereo not given)
inactive: growth inhibition [1] -2.89% | growth inhibition [2] -5.91% | viability increase [3] -5.19% | inhibition [4] 1.7% | RAM network inhibition [5] 3.67%

Cn1c(C(=O)NCCCN2CCN(c3ccccc3F)CC2)cc2c(=O)n(C)c3ccccc3c21
inactive: growth inhibition [1] -3.28% | growth inhibition [2] -4.87% | viability increase [3] -8.02% | viability [6] 54.9% | inhibition [4] 0.6% | RAM network inhibition [5] 0.96%

O=C(COc1ccccc1)NCCSc1ccccc1
inactive: growth inhibition [1] -10.4% | growth inhibition [2] -5.4% | viability increase [3] -2.23% | viability [6] 97.5% | inhibition [4] 1.55% | RAM network inhibition [5] 0.83%

CN1C(=O)C(O)(CC(=O)c2ccccn2)c2cc(Br)ccc21 (stereo not given)
inactive: growth inhibition [1] -0.08% | growth inhibition [2] 6.53% | viability increase [3] -7.14% | inhibition [4] 0.9% | RAM network inhibition [5] 3.11%

OC(COc1ccc(C2C=CCC2)cc1)CN1CCCCC1 (stereo not given)
inactive: growth inhibition [1] 0.36% | growth inhibition [2] -8.12% | viability increase [3] -4.7% | inhibition [4] 1.75% | RAM network inhibition [5] 3.83%

Cc1cccc(N2CCN(C(=O)c3cc4c(=O)n(C)c5ccccc5c4n3C)CC2)c1C
inactive: growth inhibition [1] -7.02% | growth inhibition [2] -6.91% | viability [7] 61.1% | viability [6] 65.5% | inhibition [4] 3.12% | RAM network inhibition [5] 1.49%

O=C(CCS(=O)(=O)c1ccccc1)Nc1nc2c(s1)CCCC2
inactive: growth inhibition [1] -16.6% | growth inhibition [2] -17.7% | viability increase [3] -8.89% | inhibition [4] 0.495% | RAM network inhibition [5] 3.5%

Cn1nc(-c2ccc(Cl)cc2)c2cc(C(=O)NCCN3CCOCC3)sc21
inactive: growth inhibition [1] -4.46% | growth inhibition [2] -5.2% | viability increase [3] -7.41% | inhibition [4] 0.45% | RAM network inhibition [5] -1.47%
